The results in this text go back to ChEMBL document CHEMBL4138147, “Discovery of a fluorescent probe with HDAC6 selective inhibition” (Eur J Med Chem, 2017).

The target of data set [1] is T1, Protein deacetylase HDAC6 (Homo sapiens, UniProt Q9UBN7).
T1 sequence (Q9UBN7 whole entry): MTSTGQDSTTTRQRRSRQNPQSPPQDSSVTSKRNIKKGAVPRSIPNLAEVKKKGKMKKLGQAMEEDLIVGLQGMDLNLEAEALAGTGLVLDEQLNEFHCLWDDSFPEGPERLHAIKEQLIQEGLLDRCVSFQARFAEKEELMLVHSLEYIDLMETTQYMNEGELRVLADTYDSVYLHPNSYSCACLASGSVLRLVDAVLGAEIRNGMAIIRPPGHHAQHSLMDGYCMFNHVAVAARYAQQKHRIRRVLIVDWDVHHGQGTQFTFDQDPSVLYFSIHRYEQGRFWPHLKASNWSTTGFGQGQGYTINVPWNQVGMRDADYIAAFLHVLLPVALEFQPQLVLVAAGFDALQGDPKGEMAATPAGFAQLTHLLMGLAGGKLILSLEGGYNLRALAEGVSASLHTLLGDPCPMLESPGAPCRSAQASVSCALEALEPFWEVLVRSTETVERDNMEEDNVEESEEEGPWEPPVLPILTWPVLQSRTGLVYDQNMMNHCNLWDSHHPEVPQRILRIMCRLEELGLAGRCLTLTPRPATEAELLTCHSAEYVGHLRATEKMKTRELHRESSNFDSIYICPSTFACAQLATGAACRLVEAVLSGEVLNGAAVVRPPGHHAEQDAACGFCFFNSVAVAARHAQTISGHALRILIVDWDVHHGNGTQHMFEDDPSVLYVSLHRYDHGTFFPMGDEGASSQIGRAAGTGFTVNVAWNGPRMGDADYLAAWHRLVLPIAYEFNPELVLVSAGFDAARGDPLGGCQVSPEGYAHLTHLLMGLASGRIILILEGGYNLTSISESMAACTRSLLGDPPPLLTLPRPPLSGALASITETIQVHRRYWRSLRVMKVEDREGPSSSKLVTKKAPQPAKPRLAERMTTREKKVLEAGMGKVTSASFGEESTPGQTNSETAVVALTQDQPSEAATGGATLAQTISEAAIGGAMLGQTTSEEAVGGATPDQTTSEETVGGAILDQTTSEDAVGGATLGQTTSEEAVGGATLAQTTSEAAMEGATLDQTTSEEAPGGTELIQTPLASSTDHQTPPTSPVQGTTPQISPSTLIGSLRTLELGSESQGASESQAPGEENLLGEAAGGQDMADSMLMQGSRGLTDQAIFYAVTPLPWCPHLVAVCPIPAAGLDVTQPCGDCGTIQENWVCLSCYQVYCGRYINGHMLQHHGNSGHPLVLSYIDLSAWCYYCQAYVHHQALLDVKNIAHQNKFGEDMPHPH
The experiment in a line: Inhibition of human recombinant full-length HDAC6 expressed in baculovirus infected Sf9 cells using Boc-Lys(acetyl)-AMC as substrate after 30 mins by fluorescence assay.

The target in a further data set is Histone deacetylase 1 (Homo sapiens, UniProt Q13547). The experiment in a line: Inhibition of human recombinant full-length HDAC1 (1 to 482 residues) expressed in baculovirus using Boc-Lys(acetyl)-AMC as substrate after 30 mins by fluorescence assay.
Chain of Histone deacetylase 1 (Q13547 whole entry, the tested form may be a part): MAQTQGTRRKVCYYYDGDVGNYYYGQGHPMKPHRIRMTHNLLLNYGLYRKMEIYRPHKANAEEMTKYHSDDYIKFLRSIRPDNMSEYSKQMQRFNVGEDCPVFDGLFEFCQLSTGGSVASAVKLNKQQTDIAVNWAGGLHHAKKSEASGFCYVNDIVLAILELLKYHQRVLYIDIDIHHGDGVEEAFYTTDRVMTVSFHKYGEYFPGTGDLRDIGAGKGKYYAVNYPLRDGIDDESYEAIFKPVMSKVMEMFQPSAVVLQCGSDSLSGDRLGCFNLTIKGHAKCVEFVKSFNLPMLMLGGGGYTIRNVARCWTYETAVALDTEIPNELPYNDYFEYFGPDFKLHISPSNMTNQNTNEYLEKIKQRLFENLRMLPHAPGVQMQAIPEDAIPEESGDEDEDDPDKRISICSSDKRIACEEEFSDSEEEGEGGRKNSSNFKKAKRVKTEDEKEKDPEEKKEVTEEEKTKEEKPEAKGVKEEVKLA
Data set [2] deals with Histone deacetylase 1/2/3 (Homo sapiens) (UniProt Q13547+O15379+Q92769). Particulars: A549, at 500 nM.
Another data set has as its target Histone deacetylase 3 (Homo sapiens, UniProt O15379). The experiment in a line: Inhibition of human recombinant full-length C-terminal GST-tagged HDAC3 expressed in baculovirus infected Sf9 cells using Boc-Lys(acetyl)-AMC as substrate after 30 mins by fluorescence assay.
Data set [3] concerns the target T2, Protein deacetylase HDAC6 (Homo sapiens) (UniProt Q9UBN7).
T2 sequence (whole entry): T1 sequence (Q9UBN7 whole entry)
The experiment in a line: Binding affinity to HDAC6 in aggresomes of human A549 cells assessed as formation of aggresome-like structures at 2 uM added after 24 hrs pre-treatment with MG132 followed by compound addition measured after 2 hrs by fluorescence staining-based confocal microscopic analysis. In short, it runs like this:
(§1)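 A549 cells (DMEM, 10% FBS, 37 °C, 5% CO2) given DMSO or 5 μM MG132 for 24 h, fixed in 4% formaldehyde/PBS 20 min, then stained with 2 μM compound in PBS for 2 h. For antibody co-staining, cells were permeabilized with 0.1% Triton X-100, BSA-blocked, and probed overnight at 4 °C with anti-HDAC6 or anti-ubiquitin antibody plus Alexa 647 secondary before the compound. Confocal imaging: compound ex 405/em 500–600 nm; antibody ex 633/em 650–750 nm.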

The next data set addresses Histone deacetylase 2 (Homo sapiens, UniProt Q92769). The experiment in a line: Inhibition of human recombinant full-length C-terminal GST-tagged HDAC2 expressed in baculovirus infected Sf9 cells using Boc-Lys(acetyl)-AMC as substrate after 30 mins by fluorescence assay. It is filed as cell-based.
A further data set deals with T3, Histone deacetylase 7 (Homo sapiens, UniProt Q8WUI4).
T3 sequence (Q8WUI4 whole entry): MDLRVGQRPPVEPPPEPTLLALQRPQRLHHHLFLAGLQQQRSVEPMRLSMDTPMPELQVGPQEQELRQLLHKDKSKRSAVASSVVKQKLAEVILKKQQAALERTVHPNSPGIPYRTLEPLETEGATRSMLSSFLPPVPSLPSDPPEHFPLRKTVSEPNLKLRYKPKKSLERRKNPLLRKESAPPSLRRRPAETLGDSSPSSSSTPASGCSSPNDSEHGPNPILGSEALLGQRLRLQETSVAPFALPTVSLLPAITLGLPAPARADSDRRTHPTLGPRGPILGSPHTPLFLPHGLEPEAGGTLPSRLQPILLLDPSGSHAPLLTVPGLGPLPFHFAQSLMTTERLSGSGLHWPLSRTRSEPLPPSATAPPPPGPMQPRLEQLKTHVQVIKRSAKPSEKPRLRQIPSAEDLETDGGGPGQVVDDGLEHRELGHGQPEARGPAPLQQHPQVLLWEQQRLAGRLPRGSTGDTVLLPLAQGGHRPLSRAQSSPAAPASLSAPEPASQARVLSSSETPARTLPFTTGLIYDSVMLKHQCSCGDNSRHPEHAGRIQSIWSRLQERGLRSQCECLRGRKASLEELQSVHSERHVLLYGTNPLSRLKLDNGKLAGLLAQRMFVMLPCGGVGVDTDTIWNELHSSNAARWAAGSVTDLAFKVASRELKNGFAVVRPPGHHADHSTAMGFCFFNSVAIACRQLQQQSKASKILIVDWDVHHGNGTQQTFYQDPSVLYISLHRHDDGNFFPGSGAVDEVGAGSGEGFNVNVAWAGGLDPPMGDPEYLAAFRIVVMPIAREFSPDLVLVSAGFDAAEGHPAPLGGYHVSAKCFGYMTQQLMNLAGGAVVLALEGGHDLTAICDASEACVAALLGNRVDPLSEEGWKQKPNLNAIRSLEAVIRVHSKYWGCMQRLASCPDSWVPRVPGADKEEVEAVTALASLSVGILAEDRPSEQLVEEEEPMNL
The experiment in a line: Inhibition of HDAC7 (unknown origin) using Boc-Lys(acetyl)-AMC as substrate after 30 mins by fluorescence assay.

For data set [4], the target named is T2, Protein deacetylase HDAC6 (Homo sapiens). The experiment in a line: Binding affinity to HDAC6 in aggresomes of human A549 cells assessed as induction of co-localization of aggresome-like structures with polyubiquitin at 2 uM added after 24 hrs pre-treatment with MG132 followed by compound addition measured after 2 hrs by fluorescence staining-based confocal microscopic analysis. The procedure, abridged:
as §1

The target in data set [5] is T4, Polyamine deacetylase HDAC10 (Homo sapiens, UniProt Q969S8).
T4 sequence (Q969S8 whole entry): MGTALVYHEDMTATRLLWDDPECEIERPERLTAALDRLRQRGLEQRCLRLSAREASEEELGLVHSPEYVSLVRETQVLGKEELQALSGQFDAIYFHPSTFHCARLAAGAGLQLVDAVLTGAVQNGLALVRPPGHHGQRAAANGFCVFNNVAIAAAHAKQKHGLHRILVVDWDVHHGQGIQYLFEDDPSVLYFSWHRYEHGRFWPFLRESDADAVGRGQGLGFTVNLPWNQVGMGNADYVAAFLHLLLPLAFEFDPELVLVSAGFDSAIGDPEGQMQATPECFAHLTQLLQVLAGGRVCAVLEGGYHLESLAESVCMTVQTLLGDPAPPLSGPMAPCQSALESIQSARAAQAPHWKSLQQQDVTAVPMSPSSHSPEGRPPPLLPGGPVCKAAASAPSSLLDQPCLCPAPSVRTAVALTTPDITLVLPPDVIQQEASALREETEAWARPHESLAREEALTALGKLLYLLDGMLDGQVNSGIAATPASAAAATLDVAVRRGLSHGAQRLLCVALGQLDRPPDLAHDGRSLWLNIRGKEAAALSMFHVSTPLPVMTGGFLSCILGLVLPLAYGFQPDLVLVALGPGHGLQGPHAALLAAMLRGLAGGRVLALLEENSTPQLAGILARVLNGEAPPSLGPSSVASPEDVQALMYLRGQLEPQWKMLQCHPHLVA
The experiment in a line: Inhibition of HDAC10 (unknown origin) using Boc-Lys(acetyl)-AMC as substrate after 30 mins by fluorescence assay. The procedure, abridged: (§2)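 The HDAC isoform was incubated with substrate and compound (from a 10% DMSO dilution, 5 μL into a 50 μL reaction) at 37 °C for 30 min. The reaction was stopped with developer containing trypsin and TSA.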

The nature of data set [6]: Drug uptake in human A549 cells assessed as intracellular distribution at 2 uM added after 24 hrs pre-treatment with MG132 followed by compound addition measured after 2 hrs by fluorescence staining-based confocal microscopic analysis. As to conditions: a549, 24 h. In kind it is ADME, cell-based. In short, it runs like this: as §1
The next data set concerns the target Histone deacetylase 9 (Homo sapiens, UniProt Q9UKV0). The experiment in a line: Inhibition of HDAC9 (unknown origin) using Boc-Lys(acetyl)-AMC as substrate after 30 mins by fluorescence assay. The procedure, abridged:
as §2

The target in another data set is T5, Histone deacetylase 11 (Homo sapiens, UniProt Q96DB2).
T5 sequence (Q96DB2 whole entry): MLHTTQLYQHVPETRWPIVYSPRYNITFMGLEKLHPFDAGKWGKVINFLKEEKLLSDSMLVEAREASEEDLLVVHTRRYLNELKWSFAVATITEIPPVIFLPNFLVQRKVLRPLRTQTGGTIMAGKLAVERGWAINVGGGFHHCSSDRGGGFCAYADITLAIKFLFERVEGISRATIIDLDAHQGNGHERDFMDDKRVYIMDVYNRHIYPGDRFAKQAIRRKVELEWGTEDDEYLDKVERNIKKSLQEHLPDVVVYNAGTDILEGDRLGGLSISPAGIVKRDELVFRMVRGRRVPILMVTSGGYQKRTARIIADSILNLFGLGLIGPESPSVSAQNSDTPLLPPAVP
The experiment in a line: Inhibition of HDAC11 (unknown origin) using Boc-Lys(acetyl)-AMC as substrate after 30 mins by fluorescence assay. In short, it runs like this:
as §2

Data set [7] has as its target T2, Protein deacetylase HDAC6 (Homo sapiens). The experiment in a line: Binding affinity to HDAC6 in aggresomes of human A549 cells assessed as relocation of compound to single bright juxtanuclear structure at 2 uM added after 24 hrs pre-treatment with MG132 followed by compound addition measured after 2 hrs by fluorescence staining-based confocal microscopic analysis. In short, it runs like this:
as §1

The target in another data set is Histone deacetylase 5 (Homo sapiens, UniProt Q9UQL6). The experiment in a line: Inhibition of HDAC5 (unknown origin) using Boc-Lys(acetyl)-AMC as substrate after 30 mins by fluorescence assay. The procedure, abridged: as §2
Chain of Histone deacetylase 5 (Q9UQL6 whole entry): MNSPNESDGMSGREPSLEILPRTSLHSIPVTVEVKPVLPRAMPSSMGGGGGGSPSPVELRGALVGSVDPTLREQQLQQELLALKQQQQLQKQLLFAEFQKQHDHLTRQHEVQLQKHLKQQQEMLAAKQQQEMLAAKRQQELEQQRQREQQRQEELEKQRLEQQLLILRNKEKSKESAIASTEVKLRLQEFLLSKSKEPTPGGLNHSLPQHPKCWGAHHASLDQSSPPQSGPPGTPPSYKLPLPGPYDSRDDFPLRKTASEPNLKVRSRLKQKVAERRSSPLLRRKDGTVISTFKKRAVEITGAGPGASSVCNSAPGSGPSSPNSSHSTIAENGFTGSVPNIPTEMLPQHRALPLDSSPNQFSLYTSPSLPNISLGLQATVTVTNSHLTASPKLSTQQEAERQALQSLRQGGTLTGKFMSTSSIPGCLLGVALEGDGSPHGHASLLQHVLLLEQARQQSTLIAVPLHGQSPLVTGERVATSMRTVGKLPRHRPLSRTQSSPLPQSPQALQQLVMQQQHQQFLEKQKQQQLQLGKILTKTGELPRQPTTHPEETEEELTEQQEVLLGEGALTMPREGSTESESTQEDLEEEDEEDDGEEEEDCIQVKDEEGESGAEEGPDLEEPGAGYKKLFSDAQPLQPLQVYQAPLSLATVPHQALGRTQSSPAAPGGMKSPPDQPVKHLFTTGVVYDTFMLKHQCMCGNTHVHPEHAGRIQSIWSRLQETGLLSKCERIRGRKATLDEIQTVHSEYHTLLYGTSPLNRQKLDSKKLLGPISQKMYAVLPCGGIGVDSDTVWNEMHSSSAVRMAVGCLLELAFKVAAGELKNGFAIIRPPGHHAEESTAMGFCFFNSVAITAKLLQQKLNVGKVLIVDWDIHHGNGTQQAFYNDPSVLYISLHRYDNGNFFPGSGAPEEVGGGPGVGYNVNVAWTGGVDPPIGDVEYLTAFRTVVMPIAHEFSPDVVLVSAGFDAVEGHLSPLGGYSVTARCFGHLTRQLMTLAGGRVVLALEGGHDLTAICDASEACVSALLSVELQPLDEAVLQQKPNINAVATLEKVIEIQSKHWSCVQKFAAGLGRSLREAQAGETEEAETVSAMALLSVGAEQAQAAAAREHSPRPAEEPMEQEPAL
The target in the next data set is Histone deacetylase 4 (Homo sapiens, UniProt P56524). The experiment in a line: Inhibition of HDAC4 (unknown origin) using Boc-Lys(acetyl)-AMC as substrate after 30 mins by fluorescence assay. In short, it runs like this:
as §2

Data set [8] can be described thus: Drug uptake in cytoplasm of human A549 cells assessed as diffused staining in cytoplasm at 2 uM added after 24 hrs pre-treatment with DMSO followed by compound addition measured after 2 hrs by fluorescence staining-based confocal microscopic analysis. It is filed as ADME, subcellular. Particulars: a549, 24 h. In short, it runs like this:
as §1

Another data set deals with T6, Histone deacetylase 8 (Homo sapiens, UniProt Q9BY41).
T6 sequence (Q9BY41 whole entry): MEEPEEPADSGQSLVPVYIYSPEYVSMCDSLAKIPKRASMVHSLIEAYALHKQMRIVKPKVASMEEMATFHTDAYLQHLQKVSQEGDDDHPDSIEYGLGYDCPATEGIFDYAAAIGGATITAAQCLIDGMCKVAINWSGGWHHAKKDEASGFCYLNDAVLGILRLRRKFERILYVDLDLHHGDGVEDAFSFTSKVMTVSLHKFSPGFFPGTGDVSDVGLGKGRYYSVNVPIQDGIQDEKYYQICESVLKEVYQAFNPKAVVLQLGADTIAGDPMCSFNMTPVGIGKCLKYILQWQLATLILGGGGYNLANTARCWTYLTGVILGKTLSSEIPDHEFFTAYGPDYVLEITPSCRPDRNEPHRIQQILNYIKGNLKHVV
The experiment in a line: Inhibition of HDAC8 (unknown origin) using Boc-Lys(acetyl)-AMC as substrate after 30 mins by fluorescence assay. In short, it runs like this: as §2

As usually defined, the IC50 is the concentration that gives 50% inhibition.

The structures appear in SMILES notation. Activity calls are given as the source filed them. No cut-off for these calls is given here. Where only a bound is given, the exact number is not on record here.

Chain of Histone deacetylase 2 (Q92769 whole entry): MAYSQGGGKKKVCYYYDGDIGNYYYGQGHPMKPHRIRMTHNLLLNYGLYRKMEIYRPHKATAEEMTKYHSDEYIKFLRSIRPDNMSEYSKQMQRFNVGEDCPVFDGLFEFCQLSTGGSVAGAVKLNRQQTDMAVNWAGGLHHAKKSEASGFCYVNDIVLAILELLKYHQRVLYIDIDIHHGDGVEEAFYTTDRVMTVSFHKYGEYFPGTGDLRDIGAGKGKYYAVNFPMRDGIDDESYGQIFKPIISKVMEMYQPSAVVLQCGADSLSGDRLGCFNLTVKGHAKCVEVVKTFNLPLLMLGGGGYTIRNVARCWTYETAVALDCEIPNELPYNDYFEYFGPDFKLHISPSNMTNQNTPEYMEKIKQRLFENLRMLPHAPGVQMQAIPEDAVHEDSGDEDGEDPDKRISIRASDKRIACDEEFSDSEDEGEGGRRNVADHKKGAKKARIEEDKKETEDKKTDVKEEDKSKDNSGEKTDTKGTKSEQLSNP
Chain of Histone deacetylase 3 (O15379 whole entry): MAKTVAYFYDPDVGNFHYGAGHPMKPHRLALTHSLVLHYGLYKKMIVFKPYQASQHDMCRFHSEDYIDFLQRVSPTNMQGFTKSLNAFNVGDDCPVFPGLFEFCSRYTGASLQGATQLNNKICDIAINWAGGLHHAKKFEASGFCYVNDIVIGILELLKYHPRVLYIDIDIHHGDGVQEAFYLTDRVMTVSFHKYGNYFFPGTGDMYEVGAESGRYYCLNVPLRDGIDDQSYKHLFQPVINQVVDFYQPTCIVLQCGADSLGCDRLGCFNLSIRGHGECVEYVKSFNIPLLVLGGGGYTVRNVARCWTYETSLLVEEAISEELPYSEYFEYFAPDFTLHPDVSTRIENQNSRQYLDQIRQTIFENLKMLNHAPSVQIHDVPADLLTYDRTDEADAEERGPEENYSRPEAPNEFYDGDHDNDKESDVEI
Chain of Histone deacetylase 4 (P56524 whole entry): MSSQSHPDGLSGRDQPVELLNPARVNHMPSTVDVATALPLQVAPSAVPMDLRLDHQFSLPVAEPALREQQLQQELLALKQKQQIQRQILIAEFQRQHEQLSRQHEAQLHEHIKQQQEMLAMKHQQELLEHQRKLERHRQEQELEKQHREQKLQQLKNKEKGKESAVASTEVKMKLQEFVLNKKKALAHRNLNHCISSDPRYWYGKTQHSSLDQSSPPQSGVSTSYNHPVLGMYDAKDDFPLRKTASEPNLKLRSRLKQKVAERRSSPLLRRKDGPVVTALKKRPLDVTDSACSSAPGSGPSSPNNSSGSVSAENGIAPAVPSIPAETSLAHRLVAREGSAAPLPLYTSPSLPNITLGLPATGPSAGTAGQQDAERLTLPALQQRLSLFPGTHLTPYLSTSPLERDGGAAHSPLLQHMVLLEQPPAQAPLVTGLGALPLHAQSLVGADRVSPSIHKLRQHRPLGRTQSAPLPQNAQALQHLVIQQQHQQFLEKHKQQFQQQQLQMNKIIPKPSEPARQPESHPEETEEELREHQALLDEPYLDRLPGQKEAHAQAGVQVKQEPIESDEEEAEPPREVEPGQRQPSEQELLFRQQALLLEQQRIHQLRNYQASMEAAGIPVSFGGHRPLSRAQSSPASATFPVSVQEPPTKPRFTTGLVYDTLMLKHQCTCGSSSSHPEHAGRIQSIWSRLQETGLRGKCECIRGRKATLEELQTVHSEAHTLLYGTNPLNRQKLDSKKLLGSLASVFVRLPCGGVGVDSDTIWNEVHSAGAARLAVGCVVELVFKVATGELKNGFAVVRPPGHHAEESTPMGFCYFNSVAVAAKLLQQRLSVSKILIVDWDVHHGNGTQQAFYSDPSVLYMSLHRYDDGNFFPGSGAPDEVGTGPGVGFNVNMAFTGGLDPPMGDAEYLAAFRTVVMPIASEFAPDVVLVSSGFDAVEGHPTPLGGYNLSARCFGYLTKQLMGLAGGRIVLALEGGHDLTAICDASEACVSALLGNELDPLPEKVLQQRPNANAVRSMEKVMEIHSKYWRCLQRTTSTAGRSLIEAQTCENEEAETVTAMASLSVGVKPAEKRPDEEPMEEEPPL
Chain of Histone deacetylase 9 (Q9UKV0 whole entry): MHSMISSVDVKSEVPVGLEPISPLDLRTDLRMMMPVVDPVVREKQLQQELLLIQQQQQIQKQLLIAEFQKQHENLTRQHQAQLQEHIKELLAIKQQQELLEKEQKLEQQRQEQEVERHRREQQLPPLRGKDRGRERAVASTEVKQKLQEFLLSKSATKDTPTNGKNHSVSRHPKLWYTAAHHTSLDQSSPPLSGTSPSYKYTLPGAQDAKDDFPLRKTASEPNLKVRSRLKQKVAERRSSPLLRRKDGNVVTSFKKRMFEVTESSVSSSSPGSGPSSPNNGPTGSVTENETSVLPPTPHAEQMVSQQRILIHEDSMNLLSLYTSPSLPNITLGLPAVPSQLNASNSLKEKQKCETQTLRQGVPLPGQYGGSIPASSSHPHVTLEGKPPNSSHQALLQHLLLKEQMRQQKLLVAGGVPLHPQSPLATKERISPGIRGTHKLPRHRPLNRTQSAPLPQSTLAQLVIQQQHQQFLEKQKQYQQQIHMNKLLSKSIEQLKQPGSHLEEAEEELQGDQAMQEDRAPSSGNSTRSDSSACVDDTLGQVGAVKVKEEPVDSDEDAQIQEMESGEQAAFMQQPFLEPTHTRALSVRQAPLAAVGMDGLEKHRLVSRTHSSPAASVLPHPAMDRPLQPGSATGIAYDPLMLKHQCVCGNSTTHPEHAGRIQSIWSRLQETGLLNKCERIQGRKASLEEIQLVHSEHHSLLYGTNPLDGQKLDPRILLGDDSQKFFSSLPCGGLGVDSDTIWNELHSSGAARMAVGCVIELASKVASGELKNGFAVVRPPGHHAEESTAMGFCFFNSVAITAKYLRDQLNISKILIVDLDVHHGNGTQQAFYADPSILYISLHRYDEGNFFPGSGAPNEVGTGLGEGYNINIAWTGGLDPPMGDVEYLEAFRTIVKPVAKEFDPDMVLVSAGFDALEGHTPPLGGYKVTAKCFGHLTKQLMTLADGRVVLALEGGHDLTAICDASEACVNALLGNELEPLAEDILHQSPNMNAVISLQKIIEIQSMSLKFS

For `O=C(NO)c1ccc(CN2C(=O)c3cccc4c(N5CCOCC5)ccc(c34)C2=O)cc1`, the half-maximal inhibitory concentration (IC50) in data set [1] was determined as 2.7 nM; at Histone deacetylase 1 it was 36.2 nM; on Histone deacetylase 3, 11.1 nM; on Histone deacetylase 2, 98.8 nM. Moreover, the inhibition result in data set [2] was “Active”. In addition, in [3], the result was inactive.
Take `O=C(CCCCCN1C(=O)c2cccc3c(N4CCOCC4)ccc(c23)C1=O)NO`: the IC50 in [1] came out at 0.65 nM; at Histone deacetylase 1, 5.25 nM; at Histone deacetylase 3, 2.65 nM; on Histone deacetylase 2 it was 25.6 nM. In data set [3], the outcome was inactive.
On to `O=C(NO)c1ccc(CCN2C(=O)c3cccc4c(N5CCOCC5)ccc(c34)C2=O)cc1`, for which the concentration for half-maximal inhibition (IC50) at Histone deacetylase 7 is greater than 100000 nM; in data set [1], 139 nM; in data set [5], 1870 nM; at Histone deacetylase 9 it was greater than 30000 nM; on Histone deacetylase 1, greater than 20000 nM; at Histone deacetylase 3, greater than 30000 nM. The IC50 at Histone deacetylase 11 was greater than 10000 nM; at Histone deacetylase 2, greater than 100000 nM; on Histone deacetylase 5, greater than 100000 nM; against Histone deacetylase 4 it was greater than 100000 nM; at Histone deacetylase 8 it was 3050 nM. Besides, the outcome in [4], in [7] and in [3] was Active. Moreover, the Drug uptake result in data set [6] and in data set [8] was “Active” throughout. In [2], the inhibition result was “inactive”.
